Data taken from ChEMBL document CHEMBL4610092, “Cytotoxic Nitrogenated Azaphilones from the Deep-Sea-Derived Fungus Chaetomium globosum MP4-S01-7” (J Nat Prod, 2020).

What was measured:
MGC-803 [1] = experiment: Cytotoxicity against human MGC803 cells assessed as reduction in cell viability measured after 72 hrs by CCK8 assay; format: functional, cell-based; settings: MGC-803, 72 h
In short: (§1)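 MGC803 or AGS cells (RPMI 1640, 10% FBS, 5% CO₂, 37 °C) plated at 3 × 10³ per well overnight, then exposed to 0.1–10 μM for 72 h. Viability was read by CCK8 absorbance at 450 nm, and IC₅₀ was calculated from the concentration series.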

AGS [2] = experiment: Cytotoxicity against human AGS cells assessed as reduction in cell viability measured after 72 hrs by CCK8 assay; format: functional, cell-based; in short: as §1
AGS [3] = experiment: Induction of apoptosis in human AGS cells assessed as early apoptotic cells at 5 uM measured after 48 hrs FITC-A/PE-A staining based flow cytometry (reference value: 1.77 to 2.91%); format: functional
AGS [4] = experiment: Induction of apoptosis in human AGS cells assessed as viable cells at 0.2 uM measured after 48 hrs FITC-A/PE-A staining based flow cytometry (reference value: 92.05 to 93.85%); format: functional; settings: read-out: Activity
AGS [5] = experiment: Induction of apoptosis in human AGS cells assessed as late apoptotic cells at 0.2 uM measured after 48 hrs FITC-A/PE-A staining based flow cytometry (reference value: 1.89 to 3.49%); format: functional
MGC-803 [6] = experiment: Induction of apoptosis in human MGC803 cells assessed as early apoptotic cells at 0.5 uM measured after 48 hrs FITC-A/PE-A staining based flow cytometry (reference value: 0.59 to 3.54%); format: functional
AGS [7] = experiment: Induction of apoptosis in human AGS cells assessed as late apoptotic cells at 1 uM measured after 48 hrs FITC-A/PE-A staining based flow cytometry (reference value: 1.89 to 3.49%); format: functional
MGC-803 [8] = experiment: Induction of apoptosis in human MGC803 cells assessed as late apoptotic cells at 0.2 uM measured after 48 hrs FITC-A/PE-A staining based flow cytometry (reference value: 0.9 to 2.18%); format: functional
MGC-803 [9] = experiment: Induction of apoptosis in human MGC803 cells assessed as early apoptotic cells at 0.2 uM measured after 48 hrs FITC-A/PE-A staining based flow cytometry (reference value: 0.59 to 3.54%); format: functional
MGC-803 [10] = experiment: Induction of apoptosis in human MGC803 cells assessed as viable cells at 1 uM measured after 48 hrs FITC-A/PE-A staining based flow cytometry (reference value: 94.89 to 96.41%); format: functional; settings: MGC-803, 48 h, read-out: Activity
AGS [11] = experiment: Induction of apoptosis in human AGS cells assessed as necrotic cells at 0.2 uM measured after 48 hrs FITC-A/PE-A staining based flow cytometry (reference value: 1.35 to 2.69%); format: functional
AGS [12] = experiment: Induction of apoptosis in human AGS cells assessed as late apoptotic cells at 0.5 uM measured after 48 hrs FITC-A/PE-A staining based flow cytometry (reference value: 1.89 to 3.49%); format: functional
AGS [13] = experiment: Induction of apoptosis in human AGS cells assessed as early apoptotic cells at 1 uM measured after 48 hrs FITC-A/PE-A staining based flow cytometry (reference value: 1.77 to 2.91%); format: functional
AGS [14] = experiment: Induction of apoptosis in human AGS cells assessed as early apoptotic cells at 0.5 uM measured after 48 hrs FITC-A/PE-A staining based flow cytometry (reference value: 1.77 to 2.91%); format: functional
MGC-803 [15] = experiment: Induction of apoptosis in human MGC803 cells assessed as early apoptotic cells at 1 uM measured after 48 hrs FITC-A/PE-A staining based flow cytometry (reference value: 0.59 to 3.54%); format: functional
MGC-803 [16] = experiment: Induction of apoptosis in human MGC803 cells assessed as viable cells at 0.2 uM measured after 48 hrs FITC-A/PE-A staining based flow cytometry (reference value: 94.89 to 96.41%); format: functional; settings: MGC-803, 48 h, read-out: Activity
MGC-803 [17] = experiment: Induction of apoptosis in human MGC803 cells measured after 48 hrs FITC-A/PE-A staining based flow cytometry; format: functional, cell-based
AGS [18] = experiment: Induction of apoptosis in human AGS cells assessed as early apoptotic cells at 0.2 uM measured after 48 hrs FITC-A/PE-A staining based flow cytometry (reference value: 1.77 to 2.91%); format: functional
MGC-803 [19] = experiment: Induction of apoptosis in human MGC803 cells assessed as early apoptotic cells at 5 uM measured after 48 hrs FITC-A/PE-A staining based flow cytometry (reference value: 0.59 to 3.54%); format: functional
MGC-803 [20] = experiment: Induction of apoptosis in human MGC803 cells assessed as necrotic cells at 5 uM measured after 48 hrs FITC-A/PE-A staining based flow cytometry (reference value: 0.9 to 2.18%); format: functional
MGC-803 [21] = experiment: Induction of apoptosis in human MGC803 cells assessed as viable cells at 0.5 uM measured after 48 hrs FITC-A/PE-A staining based flow cytometry (reference value: 94.89 to 96.41%); format: functional; settings: MGC-803, 48 h, read-out: Activity
MGC-803 [22] = experiment: Induction of apoptosis in human MGC803 cells assessed as necrotic cells at 1 uM measured after 48 hrs FITC-A/PE-A staining based flow cytometry (reference value: 0.9 to 2.18%); format: functional
AGS [23] = experiment: Induction of apoptosis in human AGS cells assessed as viable cells at 0.5 uM measured after 48 hrs FITC-A/PE-A staining based flow cytometry (reference value: 92.05 to 93.85%); format: functional; settings: read-out: Activity
MGC-803 [24] = experiment: Induction of apoptosis in human MGC803 cells assessed as late apoptotic cells at 1 uM measured after 48 hrs FITC-A/PE-A staining based flow cytometry (reference value: 0.67 to 0.82%); format: functional
MGC-803 [25] = experiment: Induction of apoptosis in human MGC803 cells assessed as viable cells at 5 uM measured after 48 hrs FITC-A/PE-A staining based flow cytometry (reference value: 94.89 to 96.41%); format: functional; settings: MGC-803, 48 h, read-out: Activity
AGS [26] = experiment: Induction of apoptosis in human AGS cells measured after 48 hrs FITC-A/PE-A staining based flow cytometry; format: functional, cell-based
AGS [27] = experiment: Induction of apoptosis in human AGS cells assessed as late apoptotic cells at 5 uM measured after 48 hrs FITC-A/PE-A staining based flow cytometry (reference value: 1.89 to 3.49%); format: functional
AGS [28] = experiment: Induction of apoptosis in human AGS cells assessed as viable cells at 5 uM measured after 48 hrs FITC-A/PE-A staining based flow cytometry (reference value: 92.05 to 93.85%); format: functional; settings: read-out: Activity
AGS [29] = experiment: Induction of apoptosis in human AGS cells assessed as viable cells at 1 uM measured after 48 hrs FITC-A/PE-A staining based flow cytometry (reference value: 92.05 to 93.85%); format: functional; settings: read-out: Activity
MGC-803 [30] = experiment: Induction of apoptosis in human MGC803 cells assessed as late apoptotic cells at 5 uM measured after 48 hrs FITC-A/PE-A staining based flow cytometry (reference value: 0.67 to 0.82%); format: functional
MGC-803 [31] = experiment: Induction of apoptosis in human MGC803 cells assessed as necrotic cells at 0.5 uM measured after 48 hrs FITC-A/PE-A staining based flow cytometry (reference value: 0.9 to 2.18%); format: functional
MGC-803 [32] = experiment: Induction of apoptosis in human MGC803 cells assessed as necrotic cells at 0.2 uM measured after 48 hrs FITC-A/PE-A staining based flow cytometry (reference value: 0.9 to 2.18%); format: functional
AGS [33] = experiment: Induction of apoptosis in human AGS cells assessed as necrotic cells at 5 uM measured after 48 hrs FITC-A/PE-A staining based flow cytometry (reference value: 1.35 to 2.69%); format: functional
AGS [34] = experiment: Induction of apoptosis in human AGS cells assessed as necrotic cells at 0.5 uM measured after 48 hrs FITC-A/PE-A staining based flow cytometry (reference value: 1.35 to 2.69%); format: functional
AGS [35] = experiment: Induction of apoptosis in human AGS cells assessed as necrotic cells at 1 uM measured after 48 hrs FITC-A/PE-A staining based flow cytometry (reference value: 1.35 to 2.69%); format: functional
MGC-803 [36] = experiment: Induction of apoptosis in human MGC803 cells assessed as late apoptotic cells at 0.5 uM measured after 48 hrs FITC-A/PE-A staining based flow cytometry (reference value: 0.9 to 2.18%); format: functional

`C/C=C(\C)C(=O)C1=C2C3=COC(/C=C/[C@@H](C)CC)=CC3=C(Cl)C(=O)[C@@]2(C)OC1=O` [CHAETOVIRIDIN E] showed an IC50 (MGC-803 [1]) of over 10000 nM and an IC50 (AGS [2]) of over 10000 nM.

Work on `CC(=O)O[C@H]1C(=O)[C@@]2(C)[C@H]([C@H](OC(=O)c3ccccc3)[C@]3(O)C[C@H](OC(=O)[C@H](O)[C@@H](NC(=O)c4ccccc4)c4ccccc4)C(C)=C1C3(C)C)[C@]1(OC(C)=O)CO[C@@H]1C[C@@H]2O` [PACLITAXEL] yielded an IC50 (MGC-803 [1]) of 3800 nM.

For `CC[C@H](C)/C=C/C1=CC2=C(Cl)C(=O)[C@@]3(C)OC(=O)C(C(=O)[C@H](C)[C@@H](C)O)=C3C2=CN1C/C=C(\C)CCC=C(C)C`, the Activity (AGS [3]) was 2.33%, the viability at 0.2 µM (AGS [4]) was 89.6% and the Activity (AGS [5]) was 4.34%. The Activity (MGC-803 [6]) was 2.55%, the Activity (AGS [7]) was 23.07% and the Activity (MGC-803 [8]) was 0.41%. The Activity (MGC-803 [9]) was 2.79%, the viability at 1 µM (MGC-803 [10]) was 85% and the IC50 (MGC-803 [1]) was 780 nM. It also gave an Activity (AGS [11]) of 2.94%, an Activity (AGS [12]) of 5.54% and an Activity (AGS [13]) of 18.59%. The Activity (AGS [14]) was 3.49%, the Activity (MGC-803 [15]) was 1.33% and the viability at 0.2 µM (MGC-803 [16]) was 96.1%. For the same compound, the Activity (MGC-803 [17]) was “Dose-dependent effect”, the Activity (AGS [18]) was 3.16% and the Activity (MGC-803 [19]) was 0.25%. For the same compound, the Activity (MGC-803 [20]) was 1.74%, the viability at 0.5 µM (MGC-803 [21]) was 96.1% and the Activity (MGC-803 [22]) was 6.78%. For the same compound, the viability at 0.5 µM (AGS [23]) was 88.1%, the Activity (MGC-803 [24]) was 6.91% and the IC50 (AGS [2]) was 120 nM. For the same compound, the viability at 5 µM (MGC-803 [25]) was 6.51%, the Activity (AGS [26]) was “Dose-dependent effect” and the Activity (AGS [27]) was 86.44%. It also gave a viability at 5 µM (AGS [28]) of 9.55%, a viability at 1 µM (AGS [29]) of 53.3% and an Activity (MGC-803 [30]) of 91.5%. For the same compound, the Activity (MGC-803 [31]) was 0.73%, the Activity (MGC-803 [32]) was 0.7% and the Activity (AGS [33]) was 1.67%. The Activity (AGS [34]) was 2.92%, the Activity (AGS [35]) was 5.05% and the Activity (MGC-803 [36]) was 0.63%.

Work on `C/C=C(\C)C(=O)C1=C2C3=CN(CC=C(C)C)C(/C=C/[C@@H](C)CC)=CC3=C(Cl)C(=O)[C@@]2(C)OC1=O` yielded an IC50 (MGC-803 [1]) of 6800 nM and an IC50 (AGS [2]) of 2000 nM.

Work on `CC[C@H](C)/C=C/C1=CC2=C(Cl)C(=O)[C@@]3(C)OC(=O)C(C(=O)[C@@H](C)[C@@H](C)O)=C3C2=CN1CC=C(C)C` yielded an IC50 (MGC-803 [1]) of 3000 nM and an IC50 (AGS [2]) of 2900 nM.
